Measurements taken from ChEMBL document CHEMBL4190234, “Design, synthesis and anticancer activity of new monastrol analogues bearing 1,3,4-oxadiazole moiety” (Eur J Med Chem, 2017).

Assays:
Format in all cases: functional
HL-60(TB) = assay: Growth inhibition of human HL-60(TB) cells at 10 uM incubated for 48 hrs by sulforhodamine B assay relative to control; details: HL-60, 48 h, read-out: GI
Summary of the method: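 Single dose of 10 µM in the NCI ~60-line panel. Cells grown in RPMI 1640 with 5% FBS and 2 mM L-glutamine, plated and pre-incubated 24 h, then exposed 48 h at 37°C under 5% CO2. Suspension cells fixed with TCA (16% final) and stained with sulforhodamine B, A515 read. Reported as percent growth versus untreated control and as GI%.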

K562 = assay: Growth inhibition of human K562 cells at 10 uM incubated for 48 hrs by sulforhodamine B assay relative to control; details: K562, 48 h, read-out: GI
Summary of the method: (§1)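 Single-dose screen at 10 μM final: cells in RPMI 1640, 5% FBS, 2 mM L-glutamine, plated 5,000–40,000/well, preincubated 24 h at 37°C, 5% CO2; drug 48 h; adherent cells fixed with 10% TCA, suspension cells with 16% TCA; SRB stain, absorbance 515 nm; percentage growth versus untreated control, with time-zero plates.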

MOLT-4 = assay: Growth inhibition of human MOLT4 cells at 10 uM incubated for 48 hrs by sulforhodamine B assay relative to control; details: MOLT-4, 48 h, read-out: GI; summary of the method: as §1
RPMI-8226 = assay: Growth inhibition of human RPMI8226 cells at 10 uM incubated for 48 hrs by sulforhodamine B assay relative to control; details: RPMI-8226, 48 h, read-out: GI; summary of the method: as §1
EKVX = assay: Growth inhibition of human EKVX cells at 10 uM incubated for 48 hrs by sulforhodamine B assay relative to control; details: read-out: GI; summary of the method: as §1
HOP-92 = assay: Growth inhibition of human HOP92 cells at 10 uM incubated for 48 hrs by sulforhodamine B assay relative to control; details: HOP-92, 48 h, read-out: GI; summary of the method: as §1
NCI-H23 = assay: Growth inhibition of human NCI-H23 cells at 10 uM incubated for 48 hrs by sulforhodamine B assay relative to control; details: NCI-H23, 48 h, read-out: GI; summary of the method: as §1
NCI-H322M = assay: Growth inhibition of human NCI-H322M cells at 10 uM incubated for 48 hrs by sulforhodamine B assay relative to control; details: read-out: GI; summary of the method: as §1
NCI-H460 = assay: Growth inhibition of human NCI-H460 cells at 10 uM incubated for 48 hrs by sulforhodamine B assay relative to control; details: NCI-H460, 48 h, read-out: GI; summary of the method: as §1
NCI-H522 = assay: Growth inhibition of human NCI-H522 cells at 10 uM incubated for 48 hrs by sulforhodamine B assay relative to control; details: NCI-H522, 48 h, read-out: GI; summary of the method: as §1
HCC 2998 = assay: Growth inhibition of human HCC2998 cells at 10 uM incubated for 48 hrs by sulforhodamine B assay relative to control; details: HCC 2998, 48 h, read-out: GI; summary of the method: as §1
HCT-15 = assay: Growth inhibition of human HCT15 cells at 10 uM incubated for 48 hrs by sulforhodamine B assay relative to control; details: HCT-15, 48 h, read-out: GI; summary of the method: as §1
KM12 = assay: Growth inhibition of human KM12 cells at 10 uM incubated for 48 hrs by sulforhodamine B assay relative to control; details: KM12, 48 h, read-out: GI; summary of the method: as §1
SF-268 = assay: Growth inhibition of human SF268 cells at 10 uM incubated for 48 hrs by sulforhodamine B assay relative to control; details: SF-268, 48 h, read-out: GI
Summary of the method: (§2)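 NCI single-dose screen: cells grown in RPMI 1640 with 5% FBS and 2 mM L-glutamine, plated at 5,000–40,000 cells/well and preincubated 24 h at 37 °C, 5% CO2. Compounds taken from DMSO stock and tested at final 10 µM for 48 h. Cells fixed with TCA, stained with 0.4% SRB, absorbance read at 515 nm. Percentage growth calculated against untreated controls; controls held DMSO at the same dilution.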

SF-539 = assay: Growth inhibition of human SF539 cells at 10 uM incubated for 48 hrs by sulforhodamine B assay relative to control; details: SF-539, 48 h, read-out: GI; summary of the method: as §2
SNB-75 = assay: Growth inhibition of human SNB75 cells at 10 uM incubated for 48 hrs by sulforhodamine B assay relative to control; details: SNB-75, 48 h, read-out: GI; summary of the method: as §2
LOX IMVI = assay: Growth inhibition of human LOXIMVI cells at 10 uM incubated for 48 hrs by sulforhodamine B assay relative to control; details: read-out: GI; summary of the method: as §1
M14 = assay: Growth inhibition of human M14 cells at 10 uM incubated for 48 hrs by sulforhodamine B assay relative to control; details: M14, 48 h, read-out: GI; summary of the method: as §1
SK-MEL-5 = assay: Growth inhibition of human SK-MEL-5 cells at 10 uM incubated for 48 hrs by sulforhodamine B assay relative to control; details: SK-MEL-5, 48 h, read-out: GI; summary of the method: as §2
OVCAR-3 = assay: Growth inhibition of human OVCAR3 cells at 10 uM incubated for 48 hrs by sulforhodamine B assay relative to control; details: OVCAR-3, 48 h, read-out: GI; summary of the method: as §1
OVCAR-4 = assay: Growth inhibition of human OVCAR4 cells at 10 uM incubated for 48 hrs by sulforhodamine B assay relative to control; details: OVCAR-4, 48 h, read-out: GI; summary of the method: as §1
OVCAR-5 = assay: Growth inhibition of human OVCAR5 cells at 10 uM incubated for 48 hrs by sulforhodamine B assay relative to control; details: OVCAR-5, 48 h, read-out: GI; summary of the method: as §1
NCI/ADR-RES = assay: Growth inhibition of human NCI/ADR-RES cells at 10 uM incubated for 48 hrs by sulforhodamine B assay relative to control; details: read-out: GI; summary of the method: as §1
SK-OV-3 = assay: Growth inhibition of human SKOV3 cells at 10 uM incubated for 48 hrs by sulforhodamine B assay relative to control; details: SK-OV-3, 48 h, read-out: GI; summary of the method: as §2
ACHN = assay: Growth inhibition of human ACHN cells at 10 uM incubated for 48 hrs by sulforhodamine B assay relative to control; details: read-out: GI; summary of the method: as §1
CAKI-1 = assay: Growth inhibition of human Caki1 cells at 10 uM incubated for 48 hrs by sulforhodamine B assay relative to control; details: CAKI-1, 48 h, read-out: GI; summary of the method: as §1
RXF 393 = assay: Growth inhibition of human RXF393 cells at 10 uM incubated for 48 hrs by sulforhodamine B assay relative to control; details: RXF 393, 48 h, read-out: GI; summary of the method: as §1
TK-10 = assay: Growth inhibition of human TK10 cells at 10 uM incubated for 48 hrs by sulforhodamine B assay relative to control; details: TK-10, 48 h, read-out: GI; summary of the method: as §2
UO-31 = assay: Growth inhibition of human UO31 cells at 10 uM incubated for 48 hrs by sulforhodamine B assay relative to control; details: UO-31, 48 h, read-out: GI; summary of the method: as §2
DU-145 = assay: Growth inhibition of human DU145 cells at 10 uM incubated for 48 hrs by sulforhodamine B assay relative to control; details: DU-145, 48 h, read-out: GI; summary of the method: as §1

SMILES	inhibition of growth at 10 µM (HL-60(TB)) [%]	inhibition of growth at 10 µM (K562) [%]	inhibition of growth at 10 µM (MOLT-4) [%]	inhibition of growth at 10 µM (RPMI-8226) [%]	inhibition of growth at 10 µM (EKVX) [%]	inhibition of growth at 10 µM (HOP-92) [%]	inhibition of growth at 10 µM (NCI-H23) [%]	inhibition of growth at 10 µM (NCI-H322M) [%]	inhibition of growth at 10 µM (NCI-H460) [%]	inhibition of growth at 10 µM (NCI-H522) [%]	inhibition of growth at 10 µM (HCC 2998) [%]	inhibition of growth at 10 µM (HCT-15) [%]	inhibition of growth at 10 µM (KM12) [%]	inhibition of growth at 10 µM (SF-268) [%]	inhibition of growth at 10 µM (SF-539) [%]	inhibition of growth at 10 µM (SNB-75) [%]	inhibition of growth at 10 µM (LOX IMVI) [%]	inhibition of growth at 10 µM (M14) [%]	inhibition of growth at 10 µM (SK-MEL-5) [%]	inhibition of growth at 10 µM (OVCAR-3) [%]	further results
CCOC(=O)C1=C(C)NC(SCc2nnc(-c3ccc(OC)cc3)o2)=NC1c1ccc(F)cc1 (stereo not given)	12	< 10	< 10	< 10	< 10	21.4	< 10	< 10	< 10	26.5	< 10	< 10	< 10	< 10	< 10	17.5	< 10	< 10	< 10	< 10	inhibition of growth at 10 µM (OVCAR-4): < 10%; inhibition of growth at 10 µM (OVCAR-5): < 10%; inhibition of growth at 10 µM (NCI/ADR-RES): < 10%; inhibition of growth at 10 µM (SK-OV-3): 14.2%; inhibition of growth at 10 µM (ACHN): < 10%; inhibition of growth at 10 µM (CAKI-1): 24.9%; inhibition of growth at 10 µM (RXF 393): 14.5%; inhibition of growth at 10 µM (TK-10): < 10%; inhibition of growth at 10 µM (UO-31): 21.7%; inhibition of growth at 10 µM (DU-145): < 10%
CCOC(=O)C1=C(C)NC(SCc2nnc(-c3ccc(Cl)cc3)o2)=NC1c1cccc(Cl)c1 (stereo not given)	80.4	27.5	45	46.4	< 10	49	< 10	< 10	< 10	74.6	10.3	29.5	16	< 10	< 10	16.8	17.7	26.2	< 10	17.3	inhibition of growth at 10 µM (OVCAR-4): 16.9%; inhibition of growth at 10 µM (OVCAR-5): 10.5%; inhibition of growth at 10 µM (NCI/ADR-RES): 21.3%; inhibition of growth at 10 µM (SK-OV-3): 29.9%; inhibition of growth at 10 µM (ACHN): < 10%; inhibition of growth at 10 µM (CAKI-1): 35.1%; inhibition of growth at 10 µM (RXF 393): < 10%; inhibition of growth at 10 µM (TK-10): 30.3%; inhibition of growth at 10 µM (UO-31): 35.9%; inhibition of growth at 10 µM (DU-145): 13.5%
CCOC(=O)C1=C(C)NC(SCc2nnc(-c3ccc(C)cc3)o2)=NC1c1ccc(F)cc1 (stereo not given)	25.2	14.7	21.6	27.2	< 10	37	< 10	10.3	< 10	22.4	< 10	11.3	< 10	< 10	< 10	13.8	< 10	< 10	14.5	< 10	inhibition of growth at 10 µM (OVCAR-4): < 10%; inhibition of growth at 10 µM (OVCAR-5): < 10%; inhibition of growth at 10 µM (NCI/ADR-RES): < 10%; inhibition of growth at 10 µM (SK-OV-3): < 10%; inhibition of growth at 10 µM (ACHN): 19%; inhibition of growth at 10 µM (CAKI-1): 24.7%; inhibition of growth at 10 µM (RXF 393): < 10%; inhibition of growth at 10 µM (TK-10): 28.4%; inhibition of growth at 10 µM (UO-31): < 10%; inhibition of growth at 10 µM (DU-145): < 10%
